Test results from PubChem BioAssay.
For some of these results: Entries with a potency or affinity are not part of this list. Active and inactive are the calls of the source.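 The calls were made as follows, unless noted: active = primary screen inhibitor hit that blocks the TRPC4 channel at some tested dose, yielding a dose curve; inactive = the rest.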

Legend:
[1] = biological target: Short transient receptor potential channel 4 (Mus musculus) (UniProt Q9QUQ5); assay: block of DAMGO-driven TRPC4 calcium entry – cell-based, HEK293 TRPC4/mu-opioid, Fluo-4 calcium, dose response (AID 434942)
[2] = biological target: Potassium voltage-gated channel subfamily E member 1 (Homo sapiens) + Potassium voltage-gated channel subfamily KQT member 1 (Homo sapiens) (UniProt P15382+P51787); assay: KCNQ1-E1 channel activation – thallium flux, CHO-K1 KCNQ1/E1 cells, selectivity assay for KCNQ1 potentiator project, confirmation (AID 493186;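 active = mean duplicate activation above the buffer control mean plus 5 SD of those controls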); conditions: FluxOR thallium flux, at 10 µM
Outline: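 Material: CHO-K1 cells with KCNQ1/E1 / Timing: dye 90 min, compound 20 min, room temperature / Technique: kinetic thallium-sensitive FluxOR dye fluorescence / Read-out: percent activation scaled between buffer and R-L3 ratio signals / Replicates: tested in duplicate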

Chain of Potassium voltage-gated channel subfamily E member 1 (Homo sapiens) + Potassium voltage-gated channel subfamily KQT member 1 (Homo sapiens) (P51787 whole entry, looked up): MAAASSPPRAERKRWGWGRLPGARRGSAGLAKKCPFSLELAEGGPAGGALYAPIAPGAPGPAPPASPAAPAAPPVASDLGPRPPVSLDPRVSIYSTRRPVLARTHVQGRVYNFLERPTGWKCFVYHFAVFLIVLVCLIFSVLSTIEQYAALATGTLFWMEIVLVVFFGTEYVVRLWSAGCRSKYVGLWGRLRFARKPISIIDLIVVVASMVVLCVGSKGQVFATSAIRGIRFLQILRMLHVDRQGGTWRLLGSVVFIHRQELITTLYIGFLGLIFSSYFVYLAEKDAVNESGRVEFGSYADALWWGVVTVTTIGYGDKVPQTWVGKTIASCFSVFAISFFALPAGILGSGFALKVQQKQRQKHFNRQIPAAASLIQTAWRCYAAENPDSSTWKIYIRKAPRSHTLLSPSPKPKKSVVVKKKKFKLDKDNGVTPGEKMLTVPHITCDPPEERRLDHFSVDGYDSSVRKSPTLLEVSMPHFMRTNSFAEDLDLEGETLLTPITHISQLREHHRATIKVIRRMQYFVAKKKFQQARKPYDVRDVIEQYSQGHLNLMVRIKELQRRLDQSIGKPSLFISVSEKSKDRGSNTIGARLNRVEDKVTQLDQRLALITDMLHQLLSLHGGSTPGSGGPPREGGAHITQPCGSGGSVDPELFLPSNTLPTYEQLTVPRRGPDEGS
Chain of Short transient receptor potential channel 4 (Mus musculus) (Q9QUQ5 whole entry, looked up): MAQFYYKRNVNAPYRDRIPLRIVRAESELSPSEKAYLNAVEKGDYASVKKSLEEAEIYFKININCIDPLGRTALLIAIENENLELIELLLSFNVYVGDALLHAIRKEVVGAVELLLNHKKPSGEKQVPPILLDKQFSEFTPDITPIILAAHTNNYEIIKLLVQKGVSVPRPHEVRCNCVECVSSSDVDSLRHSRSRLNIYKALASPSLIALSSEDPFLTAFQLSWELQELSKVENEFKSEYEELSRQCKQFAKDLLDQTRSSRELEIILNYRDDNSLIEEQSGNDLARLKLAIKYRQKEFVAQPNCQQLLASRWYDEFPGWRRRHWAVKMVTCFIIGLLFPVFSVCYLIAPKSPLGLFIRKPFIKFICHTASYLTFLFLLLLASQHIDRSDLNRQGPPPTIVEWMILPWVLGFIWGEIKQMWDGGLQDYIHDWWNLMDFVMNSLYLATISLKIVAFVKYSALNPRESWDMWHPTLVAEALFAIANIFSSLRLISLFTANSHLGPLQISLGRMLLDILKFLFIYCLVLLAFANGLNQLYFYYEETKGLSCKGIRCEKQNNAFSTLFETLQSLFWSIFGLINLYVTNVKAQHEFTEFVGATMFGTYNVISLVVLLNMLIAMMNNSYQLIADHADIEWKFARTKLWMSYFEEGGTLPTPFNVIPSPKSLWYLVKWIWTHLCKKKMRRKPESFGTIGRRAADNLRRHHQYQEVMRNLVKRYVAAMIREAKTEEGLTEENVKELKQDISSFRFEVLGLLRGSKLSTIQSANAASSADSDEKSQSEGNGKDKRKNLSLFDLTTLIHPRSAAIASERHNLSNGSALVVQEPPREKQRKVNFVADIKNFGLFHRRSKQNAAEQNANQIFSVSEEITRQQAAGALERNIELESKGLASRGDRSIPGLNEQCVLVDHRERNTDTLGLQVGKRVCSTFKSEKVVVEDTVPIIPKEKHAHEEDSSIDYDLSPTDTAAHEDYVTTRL

| Compound | outcome [1] | outcome [2] |
| --- | --- | --- |
| CC1CCN(c2nc(Cl)nc(Nc3ccc([N+](=O)[O-])cc3)n2)CC1 | inactive | – |
| Cc1ccc(/C=N/NC(=O)NC2CCCCC2)o1 | inactive | – |
| C=CCSc1nc2c(c(=O)[nH]c(=O)n2C)n1C/C=C(/C)Cl | – | inactive |
| O=c1[nH][nH]c(-c2ccccc2)c1C=Nc1ccc(Cl)cc1 | inactive | – |
| O=C(NCc1ccccc1)C1=C[C@H](c2ccc(Br)cc2)C[C@H](OCc2ccc(CO)cc2)O1 | inactive | – |
| O=[N+]([O-])c1ccc(/C=N/Nc2nc(N3CCCCC3)nc(N3CCCCC3)n2)o1 | inactive | – |
| CCn1c(O)c(N=NC(=O)c2cccc(S(=O)(=O)N3CCCCC3)c2)c2ccccc21 | inactive | – |
| CC(C)c1c(O)nc(SCCN(C)C)[nH]c1=O | inactive | – |
| Cc1cc2oc(C(=O)N(Cc3ccccc3)C3CCS(=O)(=O)C3)cc(=O)c2cc1Cl (stereo not drawn) | inactive | – |
| Brc1ccccc1CN1CCN(Cc2c[nH]c3ccccc23)CC1 | – | inactive |
| CC1=C(C(=O)NCc2ccccc2)C(c2cc(Br)cc(Br)c2OC(C)C)NC(=O)N1 (stereo not drawn) | inactive | – |
| CCCc1nc2oc3c(NCCN(C)C)ncnc3c2c2c1CCCC2 | – | inactive |
| CCCCN(C)CCNC(=O)c1cc2c(-c3cccc(OC)c3)nn(C)c2s1 | inactive | – |
